Reference: ChEMBL document CHEMBL4825702, “5-Aminonaphthalene derivatives as selective nonnucleoside nuclear receptor binding SET domain-protein 2 (NSD2) inhibitors for the treatment of multiple myeloma” (Eur J Med Chem, 2021)
Active and inactive are the calls of the source. The calls are words filed in the database; no cut-off is given here.

Tests used:
KMS-11 [1] = test: Antiproliferative activity against human KMS-11 cells assessed as reduction in cell viability at 1 to 100 uM by CCK8 assay; type: functional, cell-based; conditions: dose 1-100 µM, time 6.0 day, TDE = time-dependent effect
RS4-11 [2] = test: Antiproliferative activity against human RS4-11 cells assessed as reduction in cell viability at 1 to 100 uM by CCK8 assay; type: functional, cell-based; conditions: dose 1-100 µM, time 6.0 day, TDE = time-dependent effect
KARPAS-422 = test: Antiproliferative activity against human KARPAS-422 cells assessed as reduction in cell viability incubated for 6 days by CCK8 assay
KMS-11 [3] = test: Induction of apoptosis in human KMS-11 cells incubated for 72 hrs by annexin-V/FITC and propidium iodide staining based flow cytometry analysis; type: functional, cell-based; conditions: dose 5-10 µM
[4] = target: T1, Histone-lysine N-methyltransferase NSD2 (Homo sapiens, UniProt O96028); test: Inhibition of recombinant human N-terminal GST-tagged NSD2 CD (941 to 1240 residues) expressed in Escherichia coli using SAM as substrate in presence of nucleosomes by AlphaLISA method
T1 sequence (O96028 whole entry): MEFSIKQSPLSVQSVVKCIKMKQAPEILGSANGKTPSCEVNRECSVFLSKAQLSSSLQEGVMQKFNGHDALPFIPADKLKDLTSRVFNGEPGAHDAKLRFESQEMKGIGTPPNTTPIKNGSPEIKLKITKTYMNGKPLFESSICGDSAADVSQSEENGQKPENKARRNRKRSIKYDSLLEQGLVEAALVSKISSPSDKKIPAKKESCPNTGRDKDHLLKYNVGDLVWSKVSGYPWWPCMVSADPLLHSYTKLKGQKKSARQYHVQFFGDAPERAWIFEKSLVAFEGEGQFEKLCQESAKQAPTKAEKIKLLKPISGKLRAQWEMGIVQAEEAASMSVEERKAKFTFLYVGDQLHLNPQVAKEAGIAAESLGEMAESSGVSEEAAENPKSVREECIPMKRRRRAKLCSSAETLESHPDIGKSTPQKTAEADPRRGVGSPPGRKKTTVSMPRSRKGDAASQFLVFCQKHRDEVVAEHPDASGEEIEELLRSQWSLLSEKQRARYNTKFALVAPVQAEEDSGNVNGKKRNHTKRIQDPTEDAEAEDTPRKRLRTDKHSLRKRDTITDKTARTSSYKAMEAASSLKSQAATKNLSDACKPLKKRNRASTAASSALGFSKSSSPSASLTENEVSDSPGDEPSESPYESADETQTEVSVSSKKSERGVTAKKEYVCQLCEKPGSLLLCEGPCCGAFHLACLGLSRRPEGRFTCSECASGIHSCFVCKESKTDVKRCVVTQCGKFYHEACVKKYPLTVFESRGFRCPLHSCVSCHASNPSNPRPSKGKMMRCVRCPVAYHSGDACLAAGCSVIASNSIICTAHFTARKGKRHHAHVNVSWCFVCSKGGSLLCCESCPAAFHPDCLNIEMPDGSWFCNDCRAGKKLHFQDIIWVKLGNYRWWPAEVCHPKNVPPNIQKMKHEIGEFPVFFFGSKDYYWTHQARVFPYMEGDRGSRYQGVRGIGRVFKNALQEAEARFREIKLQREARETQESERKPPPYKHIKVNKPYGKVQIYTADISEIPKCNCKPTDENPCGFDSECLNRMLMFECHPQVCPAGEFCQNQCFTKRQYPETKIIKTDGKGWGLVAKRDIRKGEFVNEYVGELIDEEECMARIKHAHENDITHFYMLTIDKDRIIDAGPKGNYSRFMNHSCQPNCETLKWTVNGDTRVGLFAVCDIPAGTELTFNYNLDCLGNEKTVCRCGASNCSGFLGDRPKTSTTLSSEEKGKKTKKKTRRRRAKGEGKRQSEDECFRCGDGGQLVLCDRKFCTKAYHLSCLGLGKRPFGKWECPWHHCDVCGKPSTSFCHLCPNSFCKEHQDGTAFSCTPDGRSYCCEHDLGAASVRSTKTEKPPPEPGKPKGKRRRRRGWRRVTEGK

RS4-11 [5] = test: Induction of apoptosis in human RS4-11 cells incubated for 72 hrs by annexin-V/FITC and propidium iodide staining based flow cytometry analysis; type: functional, cell-based; conditions: dose 5-10 µM
[6] = Volume of distribution in CD-1 mouse at 2 mg/kg, iv measured up to 24 hrs by LC-MS/MS; type: ADME, organism-based; conditions: in vivo
Procedure, shortened: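 CD-1 mice dosed at 2 mg/kg i.p. or i.v., n = 3 per group. Blood sampled at 0, 0.083, 0.25, 0.5, 1, 2, 4, 6, 8 and 24 h and spun for plasma. Internal standard added, deproteinized with methanol/acetonitrile (1:1), supernatant diluted and analysed by LC/MS/MS.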

[7] = Cmax in CD-1 mouse at 2 mg/kg, ip measured up to 24 hrs by LC-MS/MS; type: ADME, organism-based; design: route intraperitoneal, dose 2 mg/kg, time <=24; conditions: in vivo
Procedure, shortened: (§1)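 CD-1 mice given a single 2 mg/kg dose i.p. or i.v. (n = 3 per group). Blood sampled at 0, 0.083, 0.25, 0.5, 1, 2, 4, 6, 8 and 24 h and centrifuged for plasma, with internal standard added. Plasma deproteinized with methanol/acetonitrile (1:1), supernatant diluted with acetonitrile/water, and compound measured by LC/MS/MS.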

KMS-11 [8] = test: Antiproliferative activity against human KMS-11 cells assessed as reduction in cell viability incubated for 6 days by CCK8 assay; conditions: KMS-11, 6 days
KMS-11 [9] = test: cells; conditions: Homo sapiens, KMS-11, 72 h, read-out: Activity
RS4-11 [10] = test: Toxicity in SCID mouse xenografted with human RS4-11 cells assessed as body weight LOSS at 25 to 50 mg/kg, ip qd administered consecutively for 21 days; type: functional, organism-based; conditions: dose 25-50 mg/kg, time 21.0 day
Procedure, shortened: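 Female SCID mice, 4 weeks old, implanted subcutaneously in the flank with 1 × 10⁷ RS4:11 cells in 0.2 mL PBS. At about 100 mm³, groups of n = 8 received 25 or 50 mg/kg or vehicle intraperitoneally once daily for 21 days. Body weight and tumors measured twice weekly.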

[11] = AUC in CD-1 mouse at 2 mg/kg, iv measured up to 24 hrs by LC-MS/MS; type: ADME, organism-based; design: route intravenous, dose 2 mg/kg, time <=24; conditions: in vivo; procedure, shortened: as §1
KMS-11 [12] = test: cells; conditions: Homo sapiens, KMS-11, 72 h, read-out: Activity; remark: listed apart in the source
OPM-2 = test: Antiproliferative activity against human OPM-2 cells assessed as reduction in cell viability incubated for 6 days by CCK8 assay
RS4-11 [13] = test: Antitumor activity against human RS4-11 cells xenografted in SCID mouse assessed as tumor growth inhibition at 25 mg/kg, ip qd administered consecutively for 21 days relative to control; conditions: RS4-11, ip, 504 h, read-out: TGI
MV4-11 = test: Induction of cell cycle arrest in human MV4-11 cells assessed as G0/G1 phase incubated for 72 hrs by ribonucleaseA/propidium iodide staining based flow cytometry analysis; type: functional
Procedure, shortened: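 Cell cycle by PI: cells exposed for 72 h at 5 and 10 µM vs vehicle, washed twice, fixed overnight in pre-cooled 70% ethanol, then stained 45 min at room temperature with ribonuclease A and PI. Acquired on FACSCanto and phase fractions modelled.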

SMILES: Cl.Nc1cccc2c(S(=O)(=O)NCc3ccccc3)cccc12
- Activity (KMS-11 [1]): Tde
- Activity (RS4-11 [2]): Tde
- Activity (KARPAS-422): Active
- Activity (KMS-11 [3]): Dose-Dependent Effect
- IC50 [4]: 2.7 µM
- Activity (RS4-11 [5]): Dose-Dependent Effect
- Vd [6]: 3.85 L/kg
- Cmax [7]: 0.433 µg/mL
- IC50 (KMS-11 [8]): 1.88 µM
- viability at 10 µM (KMS-11 [9]): 50.4%
- Activity (RS4-11 [10]): Not toxic
- AUC at 24 h [11]: 0.204 µg·h/mL
- viability at 5 µM (KMS-11 [12]): 58.7%
- Activity (OPM-2): Active
- inhibition in vivo at 25 mg/kg (RS4-11 [13]): 43.6%
- Activity (MV4-11): inactive
